We go through 23 molecules from ChEMBL document CHEMBL1125104, “Long-acting dihydropyridine calcium antagonists. 5. Synthesis and structure-activity relationships for a series of 2-[[(N-substituted-heterocyclyl)ethoxy]methyl]-1,4-dihydropyridine calcium antagonists” (J Med Chem, 1990).

The species named for one data set is Cavia porcellus. The data set is described as follows: Concentration required to depress contraction in the Langendorff-perfused guinea pig heart. In kind it is functional. A digest of the protocol: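 Langendorff-perfused guinea pig heart, in vitro. The negative inotropic effect is given as IC25, the concentration that depresses contraction by 25%.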
The species entered for a further data set is Rattus norvegicus. As to the kind of experiment: Concentration required to block Ca+2-induced contraction of K+ depolarized rat aorta. In kind it is functional. The procedure, abridged:
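Isolated rat aorta depolarized with potassium; contraction triggered by added calcium. IC50 is the concentration that inhibits the calcium-induced contraction by 50%.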

A short description of data set [1]: […] of rat aorta to […] of guinea pig. In kind it is functional.
The nature of data set [2]: Half life of the compound.
For the next data set, the system named is Canis familiaris. The data set is described as follows: Coronary vasodilator activity in anesthetized dogs at the dose of 150 ug/kg (iv). In kind it is functional, Canis lupus familiaris.

A value given as a limit tells only on which side of the number the result lay.

`CCO/C(O)=C1\C(COCCN2C(=O)CNC2=O)=NC(C)=C(C(=O)OC)C1c1ccccc1Cl` (stereo not given) returned a pIC25 in the data set listed under Cavia porcellus of 6.8. In addition, the IC50 in the data set filed under Rattus norvegicus was 31.6 nM. Also, the Selectivity index in data set [1] worked out at 5.

As for `CCO/C(O)=C1\C(COCCn2nncc2C(N)=O)=NC(C)=C(C(=O)OC)C1c1ccccc1Cl` (stereo not given), the pIC25 in the data set listed under Cavia porcellus amounted to 6.3. This molecule had an IC50 in the data set filed under Rattus norvegicus of 100 nM. Also, the Selectivity index in data set [1] came to 5.

Turning to `CCO/C(O)=C1\C(COCCn2ccnn2)=NC(C)=C(C(=O)OC)C1c1cccc(Cl)c1Cl` (stereo not given), the pIC25 in the data set filed under Cavia porcellus came to 7.3. The molecule also had a half-life in data set [2] of 30 min. Also, in the data set with Canis familiaris, the Decrease stood at 79%. The IC50 in the data set filed under Rattus norvegicus is 5.01 nM. In addition, in data set [1], the Selectivity index is listed as 10.

`CCOC(=O)c1cn(CCOCC2=NC(C)=C(C(=O)OC)C(c3ccccc3Cl)/C2=C(\O)OCC)nn1` (stereo not given) yielded a pIC25 in the data set filed under Cavia porcellus of 7. In the data set filed under Rattus norvegicus, this molecule showed an IC50 of 50.1 nM. In addition, the Selectivity index in data set [1] worked out at 2.

In the case of `CCOC(=O)c1cnnn1CCOCC1=NC(C)=C(C(=O)OC)C(c2ccccc2Cl)/C1=C(\O)OCC` (stereo not given), in the data set listed under Cavia porcellus, the pIC25 is given as 6.9. Moreover, the midpoint of inhibition in the data set filed under Rattus norvegicus, the IC50, lay at 100 nM. For the same molecule, the Selectivity index in data set [1] is given as 1.3.

Turning to `CCO/C(O)=C1\C(COCCn2cc(N)nc2O)=NC(C)=C(C(=O)OC)C1c1ccccc1Cl` (stereo not given), the pIC25 in the data set listed under Cavia porcellus was under 6. This molecule gave an IC50 in the data set listed under Rattus norvegicus of 31.6 nM. Besides, in data set [1], the Selectivity index was over 32.

`CCO/C(O)=C1\C(COCCN2CC(=O)N=C2N)=NC(C)=C(C(=O)OC)C1c1ccccc1Cl` (stereo not given) gave a pIC25 in the data set listed under Cavia porcellus of 6.1. Also, the IC50 in the data set listed under Rattus norvegicus was 20 nM. Further, the Selectivity index in data set [1] is given as 40.

In the case of `CCO/C(O)=C1\C(COCCn2c(N)cnc2O)=NC(C)=C(C(=O)OC)C1c1ccccc1Cl` (stereo not given), in the data set filed under Cavia porcellus, the pIC25 is 6. This molecule also had an IC50 in the data set listed under Rattus norvegicus of 158 nM. Further, the Selectivity index in data set [1] stood at 6.

`CCO/C(O)=C1\C(COCCn2ccnn2)=NC(C)=C(C(=O)OC)C1c1ccccc1Cl` (stereo not given) had a pIC25 in the data set filed under Cavia porcellus of 7.3. In the data set filed under Rattus norvegicus, this molecule gave an IC50 of 15.8 nM. For the same molecule, the Selectivity index in data set [1] was found to be 3.

Turning to `CCO/C(O)=C1\C(COCCN2CC(=O)N(C)C2=O)=NC(C)=C(C(=O)OC)C1c1ccccc1Cl` (stereo not given), the pIC25 in the data set filed under Cavia porcellus was 6.4. The IC50 in the data set filed under Rattus norvegicus was 25.1 nM. Further, the Selectivity index in data set [1] is on record as 16.

On to `CCO/C(O)=C1\C(COCCn2cc(C(N)=O)nn2)=NC(C)=C(C(=O)OC)C1c1cccc(Cl)c1Cl` (stereo not given), for which the pIC25 in the data set filed under Cavia porcellus turned out to be 6.6. The same molecule yielded a half-life in data set [2] of 20 min. The molecule also yielded a Decrease in the data set with Canis familiaris of 54%. In the data set filed under Rattus norvegicus, this molecule gave an IC50 of 3.16 nM. Moreover, in data set [1], the Selectivity index is 80.

The molecule `CCO/C(O)=C1\C(COCCn2nncc2C(N)=O)=NC(C)=C(C(=O)OC)C1c1cccc(Cl)c1Cl` (stereo not given) had a pIC25 in the data set filed under Cavia porcellus of 6.5. This molecule also had an IC50 in the data set listed under Rattus norvegicus of 15.8 nM. Besides, the Selectivity index in data set [1] is 20.

The molecule `CCO/C(O)=C1\C(COCCN2CC(=O)N=C2N)=NC(C)=C(C(=O)OC)C1c1cccc(Cl)c1Cl` (stereo not given) displayed a half-life in data set [2] of over 180 min. Also, the Decrease in the data set with Canis familiaris turned out to be 60%.

`CCO/C(O)=C1\C(COCCN2CC(=O)NC2=O)=NC(C)=C(C(=O)OC)C1c1ccccc1Cl` (stereo not given) gave a pIC25 in the data set listed under Cavia porcellus of 6.3. In addition, it took 20 nM to reach half-maximal inhibition in the data set listed under Rattus norvegicus (IC50). Besides, the Selectivity index in data set [1] is 25.

Take `CCO/C(O)=C1\C(COCCn2cc(C(N)=O)nn2)=NC(C)=C(C(=O)OC)C1c1ccccc1Cl` (stereo not given): the pIC25 in the data set filed under Cavia porcellus is listed as under 6. In the data set listed under Rattus norvegicus, this molecule had an IC50 of 20 nM. Moreover, the Selectivity index in data set [1] is reported as over 50.

In the data set listed under Cavia porcellus, `CCO/C(O)=C1\C(COCCn2c(C)nc(C)c2C)=NC(C)=C(C(=O)OC)C1c1ccccc1Cl` (stereo not given) came in with a pIC25 of 7.5. In addition, the IC50 in the data set listed under Rattus norvegicus is 5.01 nM. Besides, in data set [1], the Selectivity index is 6.

On to `CCO/C(O)=C1\C(COCCn2ccnc2C)=NC(C)=C(C(=O)OC)C1c1ccccc1Cl` (stereo not given), for which the pIC25 in the data set filed under Cavia porcellus was found to be 7.8. Also, inhibition in the data set filed under Rattus norvegicus was half-maximal at 2.51 nM (IC50). Further, in data set [1], the Selectivity index is recorded as 6.

Molecule `CCO/C(O)=C1\C(COCCN2CC(=O)NC2=O)=NC(C)=C(C(=O)OC)C1c1cccc(Cl)c1Cl` (stereo not given) yielded a pIC25 in the data set filed under Cavia porcellus of 7.1. The molecule further gave a half-life in data set [2] of 30 min. For the same molecule, the Decrease in the data set on Canis familiaris came to 65%. In addition, inhibition in the data set filed under Rattus norvegicus was half-maximal at 3.16 nM (IC50). Further, the Selectivity index in data set [1] was 25.

In the case of `CCO/C(O)=C1\C(COCCn2cc(N)n(C)c2=O)=NC(C)=C(C(=O)OC)C1c1ccccc1Cl` (stereo not given), the pIC25 in the data set listed under Cavia porcellus amounted to 6.2. Besides, the IC50 in the data set filed under Rattus norvegicus is 25.1 nM. Also, in data set [1], the Selectivity index is 25.

In the case of `CCO/C(O)=C1\C(COCCn2cnc3ccccc32)=NC(C)=C(C(=O)OC)C1c1ccccc1Cl` (stereo not given), the pIC25 in the data set listed under Cavia porcellus was determined as 7.2. The molecule also showed an IC50 in the data set listed under Rattus norvegicus of 20 nM. Further, the Selectivity index in data set [1] is 3.

In the data set listed under Cavia porcellus, `CCO/C(O)=C1\C(COCCN2CC(=O)N(C)C2=O)=NC(C)=C(C(=O)OC)C1c1cccc(Cl)c1Cl` (stereo not given) yielded a pIC25 of 7.2. In data set [2], this molecule returned a half-life of 10 min. In the data set on Canis familiaris, this molecule gave a Decrease of 50%.

As to `CCOC(=O)C1=C(COCCN)NC(C)=C(C(=O)OC)C1c1ccccc1Cl` (stereo not given) [AMLODIPINE], in the data set listed under Cavia porcellus, the pIC25 stood at 7.2. In the data set filed under Rattus norvegicus, this molecule showed an IC50 of 7.94 nM. For the same molecule, the Selectivity index in data set [1] stood at 8.

In the case of `COC(=O)C1=C(C)NC(C)=C(C(=O)OC)C1c1ccccc1[N+](=O)[O-]` [NIFEDIPINE], the pIC25 in the data set filed under Cavia porcellus came out at 7.5. The half-life in data set [2] worked out at 36 min. Moreover, the Decrease with Canis familiaris came out at 77%. The Selectivity index in data set [1] was 8.

Broadly, the IC50 is the concentration needed to halve the response being measured. A lower IC50 goes with inhibition by little substance. For orientation: half-life means the time needed for the level to fall by half in the phase considered. High values mean slow decline, low ones rapid decline.
